Measured values pooled from the literature.
Compare with care: the assays were run in different laboratories.
Target: Aurora kinase B (AURKB, Homo sapiens, UniProt Q96GD4)

For `COc1ccc2c(O[C@@H]3C[C@H]4C(=O)N[C@]5(C(=O)O)CC5/C=C\CCCCC[C@H](NC(=O)OC5CCCC5)C(=O)N4C3)cc(-c3csc(NC(=O)C(C)C)n3)nc2c1C` (some centres unmarked), the remaining binding was 91% (cell-free assay; competition with immobilised ligand; 1 µM).
With `C[C@@H]1CN(c2ccc3ncc(-c4ccc5[nH]nc(C6CC6)c5c4)n3n2)C[C@H](C)O1` the remaining binding was 82% (binding; competition with immobilised ligand; 0.5 µM).
`CN(CCCC(F)(F)F)c1nccc(-c2cnn3ncccc23)n1` has a remaining binding of 98% (binding; 1 µM).
With `Cc1c(C(=O)O)cc(-c2ccc(C3CCNCC3)cc2)c2ccc(-c3ccc(C(F)(F)F)cc3)cc12` the remaining binding was 100% (cell-free assay; competition with immobilised ligand; 1 µM).
For `O=C(c1ccc(Nc2ncc(Cl)c(-c3ccc(Cl)s3)n2)cc1)N1CCC(N2CCCC2)CC1`, the remaining binding was 8.3% (binding; competition with immobilised ligand; 1 µM).
`CC(=O)N1CCC(c2ccc(C(=O)NC3=NCCN3)cc2C(F)(F)F)CC1` has a remaining binding of 100% (cell-free assay; competition with immobilised ligand; 1 µM).
`O=C(c1ccc(Nc2nccc(-c3cc4ccccc4s3)n2)cc1)N1CCC(N2CCCC2)CC1` has a remaining binding of 63% (binding; competition with immobilised ligand; 1 µM).
With `C=CC(=O)N1CCC(C(=O)NCC(=O)N2CCN(c3nc(-c4cnc(N)nc4C(F)F)nc(N4CCOCC4)n3)CC2)CC1` the remaining binding was 56% (binding; competition with immobilised ligand; 1 µM).
With `CC(C)(C)c1ccc(-c2nc(CBr)nn2-c2cccc(O)c2)cc1` the remaining binding was 69% (cell-free assay; competition with immobilised ligand; 10 µM).
`O=C(NCc1ncc(C(F)(F)F)cc1Cl)c1ccc2c(c1)C1(CCS(=O)(=O)CC1)[C@@H](C1CC1)N2S(=O)(=O)c1ccc(F)cc1` has a remaining binding of 66% (cell-free assay; competition with immobilised ligand; 1 µM).
The remaining binding of `CCN1CCN(Cc2ccc(C(=O)Nc3ccc(C)c(Oc4ccc5c(c4)CC(=O)N5)c3)cc2C(F)(F)F)CC1` is reported as 100% (binding; competition with immobilised ligand; 1 µM).
The remaining binding of `CN(c1ccnc(CNc2nc(Nc3ccc4c(c3)CC(=O)N4)ncc2C(F)(F)F)n1)S(C)(=O)=O` is reported as 9.9% (cell-free assay; competition with immobilised ligand; 1 µM).
With `O=C(NCC1CCOCC1)c1n[nH]cc1NC(=O)c1c(F)cccc1F` the remaining binding was 78% (binding; competition with immobilised ligand; 1 µM).
`CNC(=O)[C@@H]1CC[C@@H](n2c(-c3ccc4cnccc4c3)nc3ccc(C(=O)NCc4cccc(C(N)=O)c4)cc32)C1` has a remaining binding of 95% (binding; competition with immobilised ligand; 1 µM).
With `CN(C)c1nccc(-c2cnc3ncccn23)n1` the remaining binding was 76% (binding; 1 µM).
`N#Cc1ccccc1CSc1nnc2c(n1)[nH]c1ccccc12` gave a remaining binding of 100% (binding; competition with immobilised ligand; 10 µM).
`Cc1cnc(Nc2ccc(C(=O)N3CCC(N4CCCC4)CC3)cc2)nc1-c1cc2ccccc2s1` has a remaining binding of 6.8% (binding; competition with immobilised ligand; 1 µM).
With `N[C@H]1CCN(c2nccc(-c3cnn4ncccc34)n2)C1` the remaining binding was 77% (binding; 1 µM).
For `COc1cnc(Nc2cccc(S(N)(=O)=O)c2)nc1N1CCN(c2ccccc2)CC1`, the remaining binding was 89% (binding; competition with immobilised ligand; 1 µM).
For `C[C@@H]1CN(c2cc(-c3n[nH]c4ccc(OC5(C)CC5)cc34)ncn2)C[C@H](C)O1`, the remaining binding was 73% (cell-free assay; competition with immobilised ligand; 0.1 µM).
`CN(C)c1ncc(F)c(-c2cnn3ncccc23)n1` gave a remaining binding of 77% (binding; 1 µM).
`CN([C@@H]1CCc2c(CC(=O)O)c3ccccc3n2C1)S(=O)(=O)c1ccc(F)cc1` gave a remaining binding of 91% (cell-free assay; competition with immobilised ligand; 1 µM).
`COc1ccnn2ncc(-c3ccnc(N(C)C)n3)c12` has a remaining binding of 100% (binding; 1 µM).
